Screens deposited in PubChem by several laboratories.
SENP8 block-1: SENP8 (human) protease inhibition | recombinant SENP8, Nedd8 substrate fluorescence | inhibition, % at 20 µM | hit rate 0.64% among 360,000 | AID 602440; in the data active means inhibition mostly above about 40%, no sharp cut-off; inactive means mostly below about 27%
Target sequence (Q96LD8 whole entry, looked up): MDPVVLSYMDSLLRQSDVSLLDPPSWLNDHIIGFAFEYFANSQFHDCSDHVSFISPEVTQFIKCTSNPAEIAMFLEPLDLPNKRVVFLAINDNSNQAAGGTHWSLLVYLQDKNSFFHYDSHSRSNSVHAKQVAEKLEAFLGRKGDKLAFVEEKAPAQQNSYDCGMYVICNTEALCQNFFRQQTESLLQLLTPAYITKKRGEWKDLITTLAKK
UCH37 inh: inhibitors of human deubiquitinating enzyme UCH37 | hit rate 0.33% among 330,000 | Q9Y5K5 | inhibition, % (concentration not given with the values) | AID 588478 | purified proteasome/UCH37, Ub-AMC cleavage fluorescence;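 active means mean inhibition over replicate wells above about 20%, limit read from the data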;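 further: 0% = compound-free wells with enzyme and 100% = wells lacking proteasome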
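Material: human UCH37 enzyme supplied as purified proteasome complex / Amount: 0.15 nM proteasome as dispensed / Buffer or medium: pH 7.4 Tris-HCl (50 mM) with ovalbumin, ATP-MgCl2, DTT / Times: preincubation 30 min, reaction 25 min, room temperature / Technique: AMC fluorescence from Ub-AMC cleavage, excitation 355 nm, emission 460 nm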
SENP6 block: blocks the human protease SENP6; Q9GZR1; inhibition, % at 10 µM; AID 2599; Recombinant SENP6 catalytic domain, aminoluciferin luminescence; hit rate 1.8% among 330,000;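 active means inhibition above about 50% at the single tested dose, limit read from the data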;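 further: plate controls were DMSO wells with enzyme for no effect and DMSO wells lacking enzyme for full effect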
Target sequence (Q9GZR1 628-1112 limits assumed): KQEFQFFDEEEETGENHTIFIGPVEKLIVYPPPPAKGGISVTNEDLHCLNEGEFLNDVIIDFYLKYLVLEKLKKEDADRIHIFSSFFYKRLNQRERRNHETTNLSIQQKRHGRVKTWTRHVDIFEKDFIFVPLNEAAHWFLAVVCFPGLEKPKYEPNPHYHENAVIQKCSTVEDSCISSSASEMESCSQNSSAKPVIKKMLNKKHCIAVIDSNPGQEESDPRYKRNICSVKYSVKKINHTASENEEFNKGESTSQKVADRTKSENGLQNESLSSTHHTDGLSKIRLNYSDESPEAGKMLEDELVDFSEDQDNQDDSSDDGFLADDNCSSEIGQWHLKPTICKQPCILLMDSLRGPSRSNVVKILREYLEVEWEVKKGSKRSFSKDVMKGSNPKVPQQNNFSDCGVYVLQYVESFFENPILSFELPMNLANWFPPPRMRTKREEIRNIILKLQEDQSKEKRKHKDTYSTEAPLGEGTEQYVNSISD
SENP8 block-2: SENP8 protease inhibition; Q96LD8; purified SENP8, Z-RLRGG-aminoluciferin cleavage, luminescence; inhibition, % at 10 µM; hit rate 1.2% among 330,000; AID 2540; in the data active means inhibition above about 50%
SENP7 block: inhibitors of human SENP7 protease | Q9BQF6 | recombinant SENP7, Z-RLRGG-aminoluciferin luminescence, 40 min | inhibition, % at 5 µM | hit rate 1.5% among 330,000;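 active means inhibition above about 50% at the single test dose, limit read from the data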;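 further: plate controls were DMSO with enzyme for no effect and no enzyme buffer wells for full effect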
SENP1 inh: inhibitors of human SENP1 SUMO protease catalytic domain. Q9P0U3. inhibition, % at 10 µM. recombinant SENP1 catalytic domain, CyPet-SUMO1-YPet FRET cleavage. AID 624204. hit rate 0.21% among 360,000;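 active means inhibition at least 30% at 10 µM, raw YFP signal under a set limit, fluorescence ratio 0.5 to 1.5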;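 further: 0% = enzyme with DMSO and 100% = no enzyme wells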
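System: Recombinant human SENP1 catalytic domain, His6-tagged | Incubation: Enzyme reaction for 50 min at room temperature, dark | Medium: Tris pH 8 with BME, BSA, NP40 and catalase | Also added: 25 nM SUMO1 FRET substrate | Compound: 10 µM single point, 0.5% DMSO | Measured by: FRET fluorescence in CFP and YFP emission channels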
SENP8 conf: confirmation of human SENP8 protease inhibitors; shares compounds with SENP7 block; Recombinant SENP8, Z-RLRGG-aminoluciferin luminescence, 60 min; inhibition, % at 12.5 µM; hit rate 40% among 6,200; AID 488912;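 active means mean inhibition across replicates above about 50%, limit read from the data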
SENP6 confirm: human SENP6 inhibition, confirmed | shares compounds with SENP7 block | inhibition, % at 12.5 µM | recombinant SENP6, Z-RLRGG-aminoluciferin luminescence | hit rate 58% among 6,200
SENP7 confirm: human SENP7 inhibition, confirmed; shares compounds with SENP7 block; AID 488917; recombinant SENP7, Z-RLRGG-aminoluciferin luminescence, 40 min; hit rate 69% among 6,200; inhibition, % at 12.5 µM
Casp3 select: selectivity test for SENP inhibitors: human caspase-3 inhibition; shares compounds with SENP7 block; purified caspase-3, Z-DEVD-aminoluciferin luminescence, 60 min; inhibition, % at 12.5 µM; hit rate 60% among 6,200; AID 488918;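 active means mean inhibition above about 50%, limit read from the data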;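 further: plate controls were enzyme with DMSO for no effect and wells without caspase-3 for full effect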
SENP luc ctr: interferes with luciferase luminescence in SENP counter-screen; shares compounds with SENP7 block; Pre-incubated SENP8/Z-RLRGG-aminoluciferin, luciferase luminescence interference; inhibition, % at 12.5 µM; hit rate 39% among 6,200;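 active means mean inhibition above about 50% when retested at one dose, limit read from the data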;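 further: plate controls were DMSO wells with completed reaction for no effect and substrate without enzyme for full effect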
Numbers without * were called inactive; i = inactive; / = not tested or not shown. The list is not random: actives were taken first. Their share in the collection is about 2.6%.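 How the source made its calls, unless noted: active means mean inhibition above about 50% in the one-dose retest (limit read from the data); inactive means the rest.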

SMILES | SENP8 block-1 | UCH37 inh | SENP6 block | SENP8 block-2 | SENP7 block | SENP1 inh | SENP8 conf | SENP6 confirm | SENP7 confirm | Casp3 select | SENP luc ctr
Cc1cc(C=Nn2cnnc2)c(C)n1-c1ccc(OCc2ccc(F)cc2)cc1 | / | 1 | / | / | / | / | / | / | / | / | /
CCCCCCOc1ccc(C(=O)O)cc1C#N | 20 | 2 | 77* | 61* | 6 | 2 | 61* | 61* | 85* | 77* | 75*
Cc1ccc(C(=O)O/N=C2\CCCc3ccccc32)cc1 | 12 | / | 97* | 90* | 97* | 5 | 72* | 98* | 103* | 85* | 12
Cc1ccc(-c2cc3nc(C)cc(NCc4ccco4)n3n2)cc1 | -329 | -48 | 81* | 74* | 92* | -30 | 46 | 38 | 61* | 63* | 38
COc1ccc(C=NOC/C(O)=C(\C#N)c2nc3ccccc3[nH]2)cc1 | / | -2 | / | / | / | / | / | / | / | / | /
O=Cc1ccc(-c2cccc([N+](=O)[O-])c2)o1 | 0 | 7 | -7 | 2 | 3 | 0 | / | / | / | / | /
COc1ccc(OC)c(C=NNC(=O)c2ccncc2)c1 | / | 4 | / | / | / | / | / | / | / | / | /
Oc1c(C=Nc2ccccc2)sc2ccccc12 | -105 | 6 | 97* | 97* | 101* | -31 | 92* | 100* | 103* | 98* | 16
O=C(O)c1ccc(N/N=C/c2ccc(F)c(F)c2)cc1 | -116 | / | 98* | 97* | 97* | -8 | 99* | 100* | 102* | 97* | 98*
COC(=O)COc1ccc2cc(-c3ccccc3)c(=O)oc2c1 | -400 | i | 55* | 34 | 50 | -27 | 16 | 44 | 7 | 23 | 2
COc1cc(/C=C2/SC(N)=NC2=O)ccc1Oc1ccc([N+](=O)[O-])cc1[N+](=O)[O-] | 14 | 5 | 3 | 8 | 7 | 5 | / | / | / | / | /
O=C1C(=Cc2cccc(Cl)c2)Cc2ccccc21 | 6 | / | / | / | / | -1 | / | / | / | / | /
O=C(NN=C/C=C\c1ccccc1)c1cnccn1 | / | 11 | / | / | / | / | / | / | / | / | /
COc1cc(C(=O)NCC(=O)NN=Cc2cccnc2)cc(OC)c1OC | / | 4 | / | / | / | / | / | / | / | / | /
FCCCOc1ccc(C=NOCc2ccc(Cl)cc2)cc1 | / | 6 | / | / | / | / | / | / | / | / | /
Cc1c(C(=O)O)cccc1-c1ccc(/C=C2/NC(=O)N(c3ccccc3)C2=O)o1 | -409 | -6 | 64* | 60* | -1 | -62 | -10 | 79* | 92* | 16 | 12
O=C(Nc1cccc(O)c1)c1c(O)c2ccccc2[nH]c1=O | -26 | 0 | 48 | 62* | 86* | -1 | 7 | 50* | 78* | 57* | 44
CCOc1ccc(C(CCC(=O)O)=NNC(=O)c2cccc(S(=O)(=O)Nc3ccccc3OC)c2)cc1 | / | 3 | / | / | / | / | / | / | / | / | /
CC(=NNC(=S)Nc1cccc(C)c1)c1cc2ccccc2o1 | / | -1 | / | / | / | / | / | / | / | / | /
Cc1nc2ccc(Br)cn2c1C(=O)NN=Cc1ccc(C(C)C)cc1 | / | 1 | / | / | / | / | / | / | / | / | /
Fc1ccc(-n2nnc(-c3nccs3)n2)cc1 | 18 | 5 | 88* | 87* | 91* | -1 | 88* | 92* | 100* | 96* | 67*
Cc1ccc(NC(=S)Nc2cccc3ccccc23)cc1 | -463 | 2 | 81* | 36 | 17 | -35 | 5 | -2 | 2 | 4 | 10
Cc1ccc2[nH]c(-c3cccc(F)c3)cc(=O)c2c1 | -142 | -3 | -9 | 0 | -2 | -5 | / | / | / | / | /
Cc1cc(C(=O)COc2cccc3cccnc23)c(C)n1C | -127 | 4 | 79* | 13 | 29 | -25 | 8 | 7 | 7 | 10 | 9
Fc1ccc(-n2nnc(-c3cccnc3Cl)n2)cc1 | 13 | 3 | 74* | 72* | 81* | 3 | 73* | 75* | 92* | 84* | 74*
SMILES | SENP8 block-1 | UCH37 inh | SENP6 block | SENP8 block-2 | SENP7 block | SENP1 inh | SENP8 conf | SENP6 confirm | SENP7 confirm | Casp3 select | SENP luc ctr
Oc1c(C=NNc2cccc3cccnc23)ccc2ccccc12 | / | 0 | / | / | / | / | / | / | / | / | /
O=c1cc(-c2ccc3c(c2)OCO3)oc2ccccc12 | -334 | -81 | -9 | -4 | 77* | -1 | -3 | -2 | 32 | 8 | -4
Nc1nnc(CC(=O)NN=Cc2ccccc2OCc2ccccc2F)s1 | / | 2 | / | / | / | / | / | / | / | / | /
COC1=CC(=O)C=C(OC)C1=O | 22 | / | / | / | / | -1 | / | / | / | / | /
O=C(NNC(=O)c1ccc(-c2ccccc2)cc1)c1ccccc1 | 10 | 5 | -5 | 30 | 62* | 3 | 34 | 41 | 82* | 80* | 47
CCCc1cc(=O)[nH]c(SCC(=O)c2ccc3c(c2)NC(=O)CO3)n1 | 8 | -1 | 98* | 0 | 6 | 3 | -15 | -10 | -12 | -4 | -9
COc1cccc(C=NNC(=O)CSc2ccccc2C)c1O | / | 0 | / | / | / | / | / | / | / | / | /
c1ccc2c(C[C@@H]3CNCCN3CCCCC3CCCCC3)cccc2c1 | 1 | / | -25 | -10 | 4 | -44 | / | / | / | / | /
CCOc1ccc(NC(=O)c2cnccn2)cc1 | 14 | 6 | 36 | -5 | 39 | 2 | / | / | / | / | /
NC(=O)c1ccccc1NC(=O)/C=C/c1ccc(Cl)cc1 | 3 | -81 | 51* | 22 | 63* | 1 | 1 | 17 | 89* | 66* | 18
O=C(O)c1ccc(N/N=C/c2c[nH]c3ccccc23)cc1 | -279 | / | 97* | 98* | 100* | 7 | 98* | 100* | 102* | 96* | 97*
Cc1c(C(=O)Nc2ccccc2)csc1-c1ccccc1 | 22 | 6 | 57* | 60* | 95* | 3 | -27 | 42 | 84* | 46 | -4
COC(=O)c1sccc1-c1ccc(C(=O)Nc2cccnc2)o1 | -96 | -9 | 48 | 21 | 52* | 3 | 45 | 40 | 76* | 59* | 4
